Series [1] deals with T1, fMet-Leu-Phe receptor (Homo sapiens, UniProt P21462).
T1 sequence (P21462 whole entry): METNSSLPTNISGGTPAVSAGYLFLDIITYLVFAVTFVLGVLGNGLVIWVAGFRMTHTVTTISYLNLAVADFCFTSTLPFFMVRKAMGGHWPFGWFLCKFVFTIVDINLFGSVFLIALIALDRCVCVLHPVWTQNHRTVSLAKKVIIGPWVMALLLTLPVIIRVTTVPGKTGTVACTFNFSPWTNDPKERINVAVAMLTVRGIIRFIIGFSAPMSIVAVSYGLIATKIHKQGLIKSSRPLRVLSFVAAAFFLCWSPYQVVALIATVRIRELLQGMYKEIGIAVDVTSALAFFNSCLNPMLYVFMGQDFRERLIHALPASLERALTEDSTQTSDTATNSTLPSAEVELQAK
The series is described as follows: Agonist activity at human FPR1 expressed in HEK 293 cells co-expressing Galpha15 measured every 1.5 sec for 80 sec by Fluo-4 NW staining based scanning fluorometric method. The series is classed as cell-based, HEK293.

Series [2] is described as follows: In vivo […] in mouse assessed as reduction in LPS-induced neutrophil infiltration in BALF cells at 1 mg/kg, po relative to control. The series is classed as functional. The method, boiled down:
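Mice were given LPS and dosed orally at 1 mg/kg. Neutrophils in BALF were counted, and percent inhibition was calculated.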

Series [3] concerns the target Cytochrome P450 3A4 (Homo sapiens, UniProt P08684). The series is described as follows: Inhibition of recombinant human CYP3A4. The series is classed as ADME.
For series [4], the target named is T1, fMet-Leu-Phe receptor. The series can be described thus: Agonist activity at human FPR1 expressed in CHO cells assessed as reduction cAMP accumulation incubated for 1 hr by TR-FRET assay. The series is classed as functional, cell-based. The procedure, abridged: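 CHO cells overexpressing the receptor were used, 2,000 hFPR2 or 4,000 hFPR1 cells/well. Cells were incubated 30 min at room temperature with compound (1.7 nM-100 µM, 1% DMSO), IBMX 200 µM and forskolin (5 µM for FPR2, 10 µM for FPR1) in DPBS/0.1% BSA. cAMP was read by HTRF after 1 h lysis against a standard curve. Data were fitted to a 4-parameter logistic, average of ≥2 occasions.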
(In general: Cyclic AMP is a second messenger, typically raised through Gs and lowered through Gi signalling.)

The target of series [5] is T2, fMet-Leu-Phe receptor (Mus musculus, UniProt P33766).
T2 sequence (P33766 whole entry): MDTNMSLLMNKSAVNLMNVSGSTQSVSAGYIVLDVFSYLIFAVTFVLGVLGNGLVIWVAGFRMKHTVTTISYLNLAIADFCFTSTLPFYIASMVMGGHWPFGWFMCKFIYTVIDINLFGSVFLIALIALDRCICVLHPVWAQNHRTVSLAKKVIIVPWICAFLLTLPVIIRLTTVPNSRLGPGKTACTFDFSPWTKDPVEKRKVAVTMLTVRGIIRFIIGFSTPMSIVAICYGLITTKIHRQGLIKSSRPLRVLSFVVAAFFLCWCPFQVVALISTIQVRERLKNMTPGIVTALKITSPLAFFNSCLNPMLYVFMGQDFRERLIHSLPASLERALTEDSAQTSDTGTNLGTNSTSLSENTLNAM
The series can be described thus: Agonist activity at mouse FPR1 expressed in CHO cells assessed as reduction cAMP accumulation incubated for 1 hr by TR-FRET assay. It counts as functional, cell-based.

The subject of series [6] is CHO. The series is described as follows: Selectivity ratio of agonist activity at mouse FPR1 expressed in CHO cells to agonist activity at mouse FPR2 expressed in CHO cells. It counts as cell-based. The method, boiled down: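 Ratio of FPR1 to FPR2 EC50 from the CHO-cell forskolin/IBMX cAMP HTRF assay, 30 min at room temperature, 4-parameter logistic fit.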
The nature of series [7]: Volume of distribution at steady state in Crl:CD(SD) rat at 1 mg/kg, iv by LC-MS/MS analysis. It counts as ADME, organism-based. As to conditions: in vivo, read-out: Vdss. The procedure, abridged:
(§1)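 Male animals received intravenous solution in DMSO/PEG400/saline (5/47.5/47.5). EDTA plasma was extracted with methanol/acetonitrile (1:1) plus internal standard and quantified by LC-MS/MS. AUC0-inf was calculated by the trapezoidal rule with terminal-phase kel extrapolation.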

A short description of series [8]: Volume of distribution at steady state in Beagle dog at 1 mg/kg, iv by LC-MS/MS analysis. As to conditions: in vivo, read-out: Vdss. The series is classed as ADME, organism-based, Canis lupus familiaris. The procedure, abridged: as §1
Series [9] is described as follows: Total clearance in Crl:CD1(ICR) mouse at 0.5 mg/kg, iv by LC-MS/MS analysis. The series is classed as ADME, organism-based. As to conditions: in vivo. The procedure, abridged: as §1
Series [10] can be described thus: Total clearance in Crl:CD(SD) rat at 1 mg/kg, iv by LC-MS/MS analysis. The series is classed as ADME, organism-based. The settings on record: in vivo. The method, boiled down: as §1
Series [11] can be described thus: Cmax in Crl:CD(SD) rat at 1 mg/kg, po by LC-MS/MS analysis. It counts as ADME, organism-based. The arrangement: route oral, dose 1 mg/kg. The settings on record: in vivo. The method, boiled down: (§2)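 Male animals dosed orally with a suspension in 0.5% MC. Blood was taken into EDTA 2K capillaries and plasma was stored frozen. Plasma was mixed with methanol/acetonitrile (1:1) plus internal standard, centrifuged, and drug was measured by LC-MS/MS. AUC0-inf was obtained by the trapezoidal rule, extrapolated with kel from the terminal phase. t1/2 = ln2/kel.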

The nature of series [12]: Cmax in Beagle dog at 1 mg/kg, po by LC-MS/MS analysis. The series is classed as ADME, organism-based, Canis lupus familiaris. The arrangement: route oral, dose 1 mg/kg. As to conditions: in vivo. The method, boiled down: as §2
Series [13] is described as follows: Half life in Crl:CD(SD) rat at 1 mg/kg, po by LC-MS/MS analysis. The series is classed as ADME, organism-based. The settings on record: in vivo. The procedure, abridged: as §2
The nature of series [14]: Half life in Beagle dog at 1 mg/kg, po by LC-MS/MS analysis. It counts as ADME, organism-based, Canis lupus familiaris. The settings on record: in vivo. The procedure, abridged:
as §2

Series [15] can be described thus: Half life in cynomolgus monkey at 3 mg/kg, po by LC-MS/MS analysis. It counts as ADME, organism-based, Macaca fascicularis. The settings on record: in vivo. The method, boiled down: as §2
Series [16] can be described thus: AUC (0 to infinity) in BALB/cCrSlc mouse at 1 mg/kg, po by LC-MS/MS analysis. The series is classed as ADME, organism-based. The arrangement: time infinity, route oral, dose 1 mg/kg. The settings on record: in vivo. The procedure, abridged: as §2
Series [17] can be described thus: AUC (0 to infinity) in cynomolgus monkey at 3 mg/kg, po by LC-MS/MS analysis. The series is classed as ADME, organism-based, Macaca fascicularis. More on the design: time infinity, route oral, dose 3 mg/kg. As to conditions: in vivo. The method, boiled down:
as §2

Series [18] is described as follows: Oral bioavailability in Beagle dog at 1 mg/kg by LC-MS/MS analysis. The series is classed as ADME, organism-based, Canis lupus familiaris. The settings on record: in vivo.
A short description of series [19]: Clearance in rat liver microsome at 0.1 umol/l and measured for 60 mins by LC-MS/MS analysis. As to conditions: microsomes, 1 h, 0.1 µM, dose 0.1 µmol/L. The series is classed as ADME. The method, boiled down: (§3)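 Liver microsomes (1 mg protein/mL final) with an NADPH regenerating system were preincubated 5 min at 37°C, then given 0.1 µmol/L compound. Samples were taken at 0-60 min, quenched in methanol/acetonitrile with internal standard, and analysed by LC-MS/MS. Runs were in triplicate. kel came from 5-30 min points. CLint = kel/protein concentration (mL/min/mg protein).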
In general terms: Microsomes from liver hold many membrane-bound enzymes, among them those of drug oxidation.

A short description of series [20]: Clearance in dog liver microsome at 0.1 umol/l and measured for 60 mins by LC-MS/MS analysis. The series is classed as ADME, Canis lupus familiaris. The settings on record: microsomes, 1 h, 0.1 µM, dose 0.1 µmol/L. The method, boiled down: as §3
Series [21] is described as follows: Clearance in monkey liver microsome at 0.1 umol/l and measured for 60 mins by LC-MS/MS analysis. It counts as ADME, Macaca mulatta. As to conditions: rhesus monkey, microsomes, 1 h, 0.1 µM, dose 0.1 µmol/L. The method, boiled down:
as §3

Series [22] in a line: Clearance in dog hepatocytes at 0.1 umol/l and measured for 6 hrs by LC-MS/MS analysis. The series is classed as ADME, cell-based, Canis lupus familiaris, Hepatocyte. The settings on record: dose 0.1 µmol/L, read-out: CLH. The method, boiled down:
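Hepatocytes (1 × 10⁶ cells/mL) in modified Krebs–Henseleit buffer were preincubated 5 min at 37°C, then given 0.1 µmol/L compound. Samples were taken at 0, 1, 2, 4 and 6 h and analysed by LC-MS/MS, in duplicate. kel came from 0-2 h points. CLint was scaled by hepatocellularity and liver weight (mL/min/kg).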

Sequence of Cytochrome P450 3A4 (P08684 whole entry): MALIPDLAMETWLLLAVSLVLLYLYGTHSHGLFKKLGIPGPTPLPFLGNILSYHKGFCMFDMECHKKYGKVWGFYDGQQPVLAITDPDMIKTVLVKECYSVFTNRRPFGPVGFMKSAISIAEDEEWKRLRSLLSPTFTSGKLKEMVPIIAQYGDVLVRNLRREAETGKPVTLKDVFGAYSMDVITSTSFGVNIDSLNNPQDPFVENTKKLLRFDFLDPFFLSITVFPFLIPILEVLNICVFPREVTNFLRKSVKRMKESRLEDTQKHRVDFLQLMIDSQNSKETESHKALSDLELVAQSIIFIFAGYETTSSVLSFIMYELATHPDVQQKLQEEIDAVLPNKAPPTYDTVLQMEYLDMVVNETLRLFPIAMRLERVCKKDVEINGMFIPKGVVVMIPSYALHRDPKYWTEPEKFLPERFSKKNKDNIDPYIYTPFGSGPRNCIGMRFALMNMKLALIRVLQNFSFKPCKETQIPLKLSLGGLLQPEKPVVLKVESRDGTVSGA

Broadly, the EC50 is the concentration that produces a half-maximal response. A word on the inhibition in vivo: it is the relative decrease from the control value, in per cent. In general, IC50 refers to the midpoint of a concentration-inhibition curve. Usually clearance stands for a measure of how efficiently the substance is removed, as volume per time. What is called Cmax is the maximum level reached in the sampled fluid or tissue. The half-life is how long it takes for the measured level to halve. For orientation: AUC(0-inf) means the area under the concentration-time curve extrapolated to infinity. A word on the bioavailability: it is dose-corrected exposure relative to a reference, in per cent. Regarding `COc1cc(F)c([C@@H]2CNC(=O)[C@H]2NC(=O)Nc2ccccc2)c(F)c1` [BMS-986235], the EC50 in [1] stood at 2800 nM; in [4], 400 nM; in [5], 500 nM. Besides, the inhibition in vivo at 1 mg/kg in series [2] is 88%. In addition, the IC50 in series [3] was more than 20000 nM. Moreover, the Ratio EC50 in [6] was 1000. In addition, the Vd came out at 3 L/kg in series [7] and 0.98 L/kg in series [8]. Also, the clearance in series [9] stood at 90 mL/min/kg; in series [10] it was 49 mL/min/kg. Further, the values for the peak concentration (Cmax) in [11] and in series [12] were 240 nM and 820 nM, respectively. Also, the results for the half-life in [13], in series [14] and in [15] were 3.8 h, 2.5 h and 5 h, respectively. In addition, the values for the AUC(0-inf) in [16] and in [17] were 0.12 µM·h and 5.8 µM·h, respectively. In [18], this compound gave a bioavailability of 50%. Further, the results for the CLH in series [19], in [20] and in [21] were 21 µL/min/mg, 42 µL/min/mg and 30 µL/min/mg, respectively. Further, the CLint scaled at 0.1 µM in series [22] was found to be 50 mL/min/kg.

The values are drawn from ChEMBL document CHEMBL4725241, “Discovery of BMS-986235/LAR-1219: A Potent Formyl Peptide Receptor 2 (FPR2) Selective Agonist for the Prevention of Heart Failure” (J Med Chem, 2020).
